The values that follow come from ChEMBL document CHEMBL1150814, “Schizanrins [corrected] B, C, D, and E, four new lignans from Kadsura matsudai and their antihepatitis activities” (J Nat Prod, 2001).

Broadly, the IC50 is the point on the concentration scale where inhibition reaches its midpoint.

Values after ≈ are worked out from the molar mass of the structure shown. Active and inactive are the calls of the source. No cut-off for these calls is given here. Where only a bound is given, the exact number is not on record here.

Data set [1] can be described thus: Cytotoxicity against human MS-G2 cells at 10 ug/ml by AST method. It counts as cell-based. In a few lines: (§1)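 Cell damage in compound-treated MS-G2 cultures was measured by aspartate transaminase (AST) kit. AST above 25 IU/L was taken as indicating cell damage or lysis.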
For data set [2], the system named is Hepatitis B virus. Description: Antiviral activity against Hepatitis B virus infected in human MS-G2 cells assessed as inhibition of surface antigen secretion at 20 ug/ml after 3 days by ELISA. It counts as functional. In a few lines:
(§2)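 MS-G2 cells (HepG2 transfected with two copies of HBV genome, secreting virus) grown in RPMI-1640 with 10% fetal calf serum at 37 °C, 5% CO2. Seeded 3 × 10^5 cells/well, attached overnight, then given compound in DMSO (1, 5, 10, 20 μg/mL; DMSO ≤2.5 μL/mL; DMSO-only control). Media collected at 3 days. HBsAg and HBeAg measured by ELISA at 490 nm. % inhibition taken relative to control.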
(In general: ELISA stands for enzyme-linked immunosorbent assay.)

For data set [3], the system named is Hepatitis B virus. Description: Antiviral activity against Hepatitis B virus infected in human MS-G2 cells assessed as inhibition of early antigen secretion at 20 ug/ml after 3 days by ELISA. It is filed as functional. In a few lines:
as §2

Data set [4] is described as follows: Cytotoxicity against human MS-G2 cells at 20 ug/ml by AST method. It is filed as cell-based. In a few lines: as §1
The test system of data set [5] is Human immunodeficiency virus. Briefly: Antiviral activity against HIV replication in human H9 lymphocytes. It is filed as functional, organism-based.
Data set [6] has as its system Hepatitis B virus. Briefly: Antiviral activity against Hepatitis B virus infected in human MS-G2 cells assessed as inhibition of surface antigen secretion at 10 ug/ml after 3 days by ELISA. It is filed as functional. Further details: scale not given: the % may be the effect or the level left. In a few lines: as §2
Data set [7] has as its system Hepatitis B virus. Briefly: Antiviral activity against Hepatitis B virus infected in human MS-G2 cells assessed as inhibition of early antigen secretion at 10 ug/ml after 3 days by ELISA. It counts as functional. Further details: scale not given: the % may be the effect or the level left. In a few lines:
as §2

The next data set deals with H9. Briefly: Cytotoxicity against human H9 cells. It is filed as cell-based.

Turning to `COc1cc2c(c(OC)c1OC)-c1c(cc3c(c1O)OCO3)[C@@H](OC(=O)c1ccccc1)[C@H](C)[C@H](C)C2` [SCHIZARIN E], the Activity was 20.2 IU/L in data set [1]; “Toxic” with Hepatitis B virus [2]; “Toxic” with Hepatitis B virus [3]; 44.3 IU/L in data set [4]; below 25% in the data set with Hepatitis B virus [6]; 31.8% in the data set with Hepatitis B virus [7]. Further, in data set [5], the result was inactive. In the data set with H9, this compound had an IC50 of 2.08 µg/mL (≈ 4.11 µM).

Take `CCC(C)C(=O)O[C@@H]1c2cc3c(c(O)c2-c2c(cc(OC)c(OC)c2OC)C[C@@H](C)[C@H]1C)OCO3` (stereo partly specified) [SCHIZARIN B]: the Activity in data set [1] is listed as 17.6 IU/L; with Hepatitis B virus [2], 54.9%; in the data set on Hepatitis B virus [3], 42.1%; in data set [4] it was 15.5 IU/L; with Hepatitis B virus [6] it was 42.6%; with Hepatitis B virus [7], 40.7%. Besides, the outcome in data set [5] was inactive.

For the compound `COC1=C(OC)C(=O)[C@]23COc4c5c(cc(c42)[C@H](OC(=O)/C=C/c2ccccc2)[C@H](C)[C@H](C)CC3=C1)OCO5` [SCHIARISANRIN D], the Activity in data set [1] was 20.1 IU/L; with Hepatitis B virus [2] it was below 25%; in the data set with Hepatitis B virus [3], 42.9%; in data set [4] it was 22 IU/L; in the data set on Hepatitis B virus [6], below 25%; with Hepatitis B virus [7], 27%.

On to `CC=C(C)C(=O)O[C@@H]1c2cc3c(c(O)c2-c2c(cc(OC)c(OC)c2OC)C[C@@H](C)[C@H]1C)OCO3`, for which the Activity is 16.8 IU/L in data set [1]; “Toxic” in the data set on Hepatitis B virus [2]; “Toxic” in the data set on Hepatitis B virus [3]; 47.8 IU/L in data set [4]; below 25% in the data set on Hepatitis B virus [6]; 25.8% in the data set with Hepatitis B virus [7]. Besides, in data set [5], the outcome was inactive.

`CCC(C)C(=O)O[C@H]1c2cc3c(c4c2C(C(=O)C(=O)OC)(CO4)/C(=C\C(=O)OC)C[C@@H](C)[C@H]1C)OCO3` (stereo partly specified) [TAIWANSCHIRIN A]: the Activity in data set [1] is 14.1 IU/L; in the data set on Hepatitis B virus [2], below 25%; in the data set on Hepatitis B virus [3], 43%; in data set [4], 14.8 IU/L; in the data set with Hepatitis B virus [6], below 25%; in the data set on Hepatitis B virus [7] it was below 25%.

As for `CCCCCC(=O)O[C@@H]1c2cc3c(c(O)c2-c2c(cc(OC)c(OC)c2OC)C[C@@H](C)[C@H]1C)OCO3` [SCHIZARIN C], the Activity in data set [1] was 16 IU/L; with Hepatitis B virus [2], “Toxic”; in the data set on Hepatitis B virus [3] it was “Toxic”; in data set [4], 35.9 IU/L; in the data set on Hepatitis B virus [6] it was below 25%; in the data set on Hepatitis B virus [7] it was below 25%. In addition, in data set [5], the result was inactive.
